Source: ChEMBL document CHEMBL5724801, “EUbOPEN Chemogenomics Library - Multiplex” (2024)
Where “and” joins values, the source holds several entries; their conditions need not be identical. Equal entries are not always repeated.

Tested on: HEK-293T
Test: Multiplex assay against HEK293T
Type: toxicity, cell-based
Conditions: human
Method in brief: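 At seeding, live cells were stained with Hoechst33342, BioTracker Green Microtubule Cytoskeleton Dye, MitoTracker Red and Annexin V Alexa Fluor 680. After compound addition they were imaged on a CQ1 microscope at 37°C and 5% CO2, and CellPathfinder machine-learning gating sorted them into Hoechst high-intensity objects or normal cells, with normal cells further split into healthy, pyknosed or fragmented nuclei and pyknosed cells into mitotic or apoptotic. Tubulin, mitochondrial-mass and membrane-permeability phenotypes are given as per cents of cells with healthy nuclei.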

[1] = 12 h, 1 µM, compound concentration 1 uM
[2] = 12 h, 10 µM, compound concentration 10 uM
[3] = 24 h, 1 µM, compound concentration 1 uM
[4] = 24 h, 10 µM, compound concentration 10 uM
[5] = 48 h, 1 µM, compound concentration 1 uM
[6] = 48 h, 10 µM, compound concentration 10 uM

CC(C)C[C@H](CO)Nc1nc(S[C@@H](C)c2ccccc2)nc2nc(N)sc12 [AZD-8797]
Population Apoptotic (%) [1]: 39% and 46% | Population Fragmented Nuclei (%) [1]: 2% and 8% | Population Healthy Nuclei (%) [1]: 81% and 72% | Population Hoechst High Intensity Objects (%) [1]: 4% and 7% | Population Membrane Permeable-Phenotype (%) [1]: 0% | Population Mitochondria Different-Phenotype (%) [1]: 44% and 57% | Population Mitotic Cells (%) [1]: 60% and 53% | Population Normal (%) [1]: 95% and 92% | Population Pyknosed Nuclei (%) [1]: 15% and 18% | Population Tubulin-Different-Phenotype (%) [1]: 27% and 22% | Total Cell Count [1]: 326 and 356 | Population Apoptotic (%) [2]: 65% and 67% | Population Fragmented Nuclei (%) [2]: 9% and 6% | Population Healthy Nuclei (%) [2]: 71% and 75% | Population Hoechst High Intensity Objects (%) [2]: 10% | Population Membrane Permeable-Phenotype (%) [2]: 0% | Population Mitochondria Different-Phenotype (%) [2]: 70% and 75% | Population Mitotic Cells (%) [2]: 34% and 32% | Population Normal (%) [2]: 89% | Population Pyknosed Nuclei (%) [2]: 18% | Population Tubulin-Different-Phenotype (%) [2]: 56% and 39% | Total Cell Count [2]: 279 and 345 | Population Apoptotic (%) [3]: 37% and 45% | Population Fragmented Nuclei (%) [3]: 7% | Population Healthy Nuclei (%) [3]: 76% and 81% | Population Hoechst High Intensity Objects (%) [3]: 3% and 5% | Population Membrane Permeable-Phenotype (%) [3]: 0% | Population Mitochondria Different-Phenotype (%) [3]: 25% and 42% | Population Mitotic Cells (%) [3]: 62% and 54% | Population Normal (%) [3]: 97% and 94% | Population Pyknosed Nuclei (%) [3]: 15% and 11% | Population Tubulin-Different-Phenotype (%) [3]: 16% and 14% | Total Cell Count [3]: 400 and 421 | Population Apoptotic (%) [4]: 54% and 51% | Population Fragmented Nuclei (%) [4]: 8% and 9% | Population Healthy Nuclei (%) [4]: 73% and 77% | Population Hoechst High Intensity Objects (%) [4]: 9% and 8% | Population Membrane Permeable-Phenotype (%) [4]: 0% | Population Mitochondria Different-Phenotype (%) [4]: 64% and 71% | Population Mitotic Cells (%) [4]: 45% and 48% | Population Normal (%) [4]: 90% and 91% | Population Pyknosed Nuclei (%) [4]: 17% and 12% | Population Tubulin-Different-Phenotype (%) [4]: 39% and 36% | Total Cell Count [4]: 346 and 393 | Population Apoptotic (%) [5]: 43% and 24% | Population Fragmented Nuclei (%) [5]: 15% and 12% | Population Healthy Nuclei (%) [5]: 78% and 79% | Population Hoechst High Intensity Objects (%) [5]: 1% and 3% | Population Membrane Permeable-Phenotype (%) [5]: 0% and 1% | Population Mitochondria Different-Phenotype (%) [5]: 16% and 24% | Population Mitotic Cells (%) [5]: 56% and 75% | Population Normal (%) [5]: 98% and 96% | Population Pyknosed Nuclei (%) [5]: 6% and 8% | Population Tubulin-Different-Phenotype (%) [5]: 10% and 13% | Total Cell Count [5]: 663 and 681 | Population Apoptotic (%) [6]: 60% and 52% | Population Fragmented Nuclei (%) [6]: 16% and 15% | Population Healthy Nuclei (%) [6]: 72% and 75% | Population Hoechst High Intensity Objects (%) [6]: 7% and 6% | Population Membrane Permeable-Phenotype (%) [6]: 0% | Population Mitochondria Different-Phenotype (%) [6]: 57% and 52% | Population Mitotic Cells (%) [6]: 39% and 47% | Population Normal (%) [6]: 92% and 93% | Population Pyknosed Nuclei (%) [6]: 11% and 8% | Population Tubulin-Different-Phenotype (%) [6]: 28% and 21% | Total Cell Count [6]: 416 and 530

COc1cc(NC(=O)CCN2CCC(OC(=O)Nc3ccccc3-c3ccccc3)CC2)c(Cl)cc1CNC[C@H](O)c1ccc(O)c2[nH]c(=O)ccc12 [BATEFENTEROL]
Population Apoptotic (%) [1]: 42% and 47% | Population Fragmented Nuclei (%) [1]: 4% and 3% | Population Healthy Nuclei (%) [1]: 81% and 78% | Population Hoechst High Intensity Objects (%) [1]: 7% and 8% | Population Membrane Permeable-Phenotype (%) [1]: 0% | Population Mitochondria Different-Phenotype (%) [1]: 65% and 84% | Population Mitotic Cells (%) [1]: 57% and 52% | Population Normal (%) [1]: 92% and 91% | Population Pyknosed Nuclei (%) [1]: 14% and 17% | Population Tubulin-Different-Phenotype (%) [1]: 44% and 41% | Total Cell Count [1]: 420 and 285 | Population Apoptotic (%) [2]: 100% and 52% | Population Hoechst High Intensity Objects (%) [2]: 31% and 11% | Population Membrane Permeable-Phenotype (%) [2]: 0% and 1% | Population Normal (%) [2]: 68% and 88% | Population Pyknosed Nuclei (%) [2]: 9% and 22% | Population Apoptotic (%) [3]: 44% and 41% | Population Fragmented Nuclei (%) [3]: 9% and 7% | Population Healthy Nuclei (%) [3]: 77% and 82% | Population Hoechst High Intensity Objects (%) [3]: 5% and 8% | Population Membrane Permeable-Phenotype (%) [3]: 0% | Population Mitochondria Different-Phenotype (%) [3]: 59% and 65% | Population Mitotic Cells (%) [3]: 55% and 58% | Population Normal (%) [3]: 94% and 91% | Population Pyknosed Nuclei (%) [3]: 12% and 9% | Population Tubulin-Different-Phenotype (%) [3]: 35% and 27% | Total Cell Count [3]: 527 and 403 | Population Membrane Permeable-Phenotype (%) [4]: 0% | Population Mitochondria Different-Phenotype (%) [4]: 100% and 89% | Population Normal (%) [4]: 66% and 93% | Population Pyknosed Nuclei (%) [4]: 0% and 19% | Population Tubulin-Different-Phenotype (%) [4]: 100% and 78% | Population Apoptotic (%) [5]: 35% and 51% | Population Fragmented Nuclei (%) [5]: 15% and 13% | Population Healthy Nuclei (%) [5]: 75% and 79% | Population Hoechst High Intensity Objects (%) [5]: 3% | Population Membrane Permeable-Phenotype (%) [5]: 0% | Population Mitochondria Different-Phenotype (%) [5]: 36% and 42% | Population Mitotic Cells (%) [5]: 65% and 48% | Population Normal (%) [5]: 96% | Population Pyknosed Nuclei (%) [5]: 8% and 6% | Population Tubulin-Different-Phenotype (%) [5]: 17% | Total Cell Count [5]: 744 and 547 | Population Apoptotic (%) [6]: 100% and 57% | Population Hoechst High Intensity Objects (%) [6]: 7% | Population Membrane Permeable-Phenotype (%) [6]: 0% | Population Mitochondria Different-Phenotype (%) [6]: 66% and 76% | Population Normal (%) [6]: 92% | Population Pyknosed Nuclei (%) [6]: 16% and 11% | Population Tubulin-Different-Phenotype (%) [6]: 66% and 74%

CC(C)(c1ccc(O)cc1)c1ccc(O)cc1 [BISPHENOL A]
Population Apoptotic (%) [1]: 8.05% and 13.14% | Population Fragmented Nuclei (%) [1]: 5.16% and 3.01% | Population Hoechst High Intensity Objects (%) [1]: 0% and 0.6% | Population Membrane Permeable-Phenotype (%) [1]: 0% and 4.17% | Population Mitochondria Different-Phenotype (%) [1]: 34.18% and 33.33% | Population Mitotic Cells (%) [1]: 91.95% and 86.86% | Population Normal (%) [1]: 100% and 99.4% | Population Pyknosed Nuclei (%) [1]: 36.61% and 82.53% | Total Cell Count [1]: 407 and 167 | Population Apoptotic (%) [2]: 10.57% and 14.78% | Population Fragmented Nuclei (%) [2]: 4.23% and 2.74% | Population Hoechst High Intensity Objects (%) [2]: 1.19% and 0.68% | Population Membrane Permeable-Phenotype (%) [2]: 0% | Population Mitochondria Different-Phenotype (%) [2]: 37.63% and 18.52% | Population Mitotic Cells (%) [2]: 89.43% and 85.22% | Population Normal (%) [2]: 98.81% and 99.32% | Population Pyknosed Nuclei (%) [2]: 37.16% and 78.77% | Total Cell Count [2]: 335 and 147 | Population Apoptotic (%) [3]: 12.93% and 13.39% | Population Fragmented Nuclei (%) [3]: 1.95% and 0.56% | Population Healthy Nuclei (%) [3]: 77.52% and 28.89% | Population Hoechst High Intensity Objects (%) [3]: 0.18% and 0% | Population Membrane Permeable-Phenotype (%) [3]: 1.6% and 1.92% | Population Mitochondria Different-Phenotype (%) [3]: 13.7% and 15.38% | Population Mitotic Cells (%) [3]: 87.07% and 86.61% | Population Normal (%) [3]: 99.82% and 100% | Population Tubulin-Different-Phenotype (%) [3]: 9.82% and 13.46% | Population Apoptotic (%) [4]: 12.5% and 15.52% | Population Fragmented Nuclei (%) [4]: 2.67% and 1.71% | Population Healthy Nuclei (%) [4]: 74.28% and 32% | Population Hoechst High Intensity Objects (%) [4]: 0% | Population Membrane Permeable-Phenotype (%) [4]: 1.11% and 0% | Population Mitochondria Different-Phenotype (%) [4]: 19.11% and 16.07% | Population Mitotic Cells (%) [4]: 87.5% and 84.48% | Population Normal (%) [4]: 100% | Population Pyknosed Nuclei (%) [4]: 23.05% and 66.29% | Total Cell Count [4]: 486 and 175 | Population Apoptotic (%) [5]: 8.33% and 18.95% | Population Fragmented Nuclei (%) [5]: 3.14% and 0% | Population Healthy Nuclei (%) [5]: 87.89% and 52.74% | Population Hoechst High Intensity Objects (%) [5]: 0.07% and 0.99% | Population Membrane Permeable-Phenotype (%) [5]: 5.87% and 1.89% | Population Mitotic Cells (%) [5]: 91.67% and 81.05% | Population Normal (%) [5]: 99.93% and 99.01% | Population Fragmented Nuclei (%) [6]: 3.13% and 2.41% | Population Healthy Nuclei (%) [6]: 86.33% and 68.67% | Population Hoechst High Intensity Objects (%) [6]: 0% and 2.35% | Population Membrane Permeable-Phenotype (%) [6]: 4.42% and 1.75% | Population Mitochondria Different-Phenotype (%) [6]: 9.82% and 14.62% | Population Mitotic Cells (%) [6]: 95.65% and 84.72% | Population Normal (%) [6]: 100% and 97.65% | Population Pyknosed Nuclei (%) [6]: 10.54% and 28.92%
